Active and inactive are the calls of the source. The rule behind the calls is not given here.
Assays:
[1] = Inhibition of sheep brain dynamin 1 after 30 mins by malachite green method; parameters: species or system Ovis aries
In short: (§1)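 Enzyme was endogenous dynamin I purified from sheep brain. GTPase activity was read by malachite green phosphate detection, with dynamin and lipid levels set for adequate optical response. Inhibition was also scored at single concentrations of 300 or 400 μM.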

Ovis aries [2] = species on record: Ovis aries; assay: Inhibition of sheep brain dynamin 1 at 400 uM after 30 mins by malachite green method; in short: as §1
Dynamin-1 = target: T1, Dynamin-1 (Rattus norvegicus, UniProt P21575); assay: Inhibition of dynamin 1-mediated synaptic vesicle endocytosis in Sprague-Dawley rat synaptosomes assessed as uptake of FM 4-64 dye after 30 mins by automated acquisition and analysis system; format: subcellular, Brain
T1 sequence (P21575 whole entry): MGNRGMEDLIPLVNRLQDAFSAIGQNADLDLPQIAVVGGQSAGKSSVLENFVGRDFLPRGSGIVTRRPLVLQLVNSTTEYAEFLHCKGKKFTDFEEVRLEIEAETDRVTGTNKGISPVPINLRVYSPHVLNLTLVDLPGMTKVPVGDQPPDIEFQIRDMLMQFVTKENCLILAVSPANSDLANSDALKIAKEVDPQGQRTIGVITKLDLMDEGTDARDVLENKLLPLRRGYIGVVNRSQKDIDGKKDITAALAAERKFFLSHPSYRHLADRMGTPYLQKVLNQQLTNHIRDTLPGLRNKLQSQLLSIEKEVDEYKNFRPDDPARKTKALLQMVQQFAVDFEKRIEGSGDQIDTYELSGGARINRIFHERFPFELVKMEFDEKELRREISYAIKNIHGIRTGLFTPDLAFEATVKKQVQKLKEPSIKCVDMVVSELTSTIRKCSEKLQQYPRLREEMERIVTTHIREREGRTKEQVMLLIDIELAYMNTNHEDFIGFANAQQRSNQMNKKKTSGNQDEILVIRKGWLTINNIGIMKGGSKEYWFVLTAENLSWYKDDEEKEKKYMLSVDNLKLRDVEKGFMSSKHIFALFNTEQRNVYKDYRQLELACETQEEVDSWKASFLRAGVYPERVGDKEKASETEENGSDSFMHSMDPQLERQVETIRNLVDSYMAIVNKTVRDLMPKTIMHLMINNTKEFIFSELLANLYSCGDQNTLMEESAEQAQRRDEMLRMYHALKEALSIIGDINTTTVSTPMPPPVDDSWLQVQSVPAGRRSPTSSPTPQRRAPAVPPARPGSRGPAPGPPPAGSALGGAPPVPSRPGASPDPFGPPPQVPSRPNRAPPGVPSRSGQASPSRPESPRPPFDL
In short: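 Rat brain nerve terminals (isolated synaptosomes) used for synaptic vesicle endocytosis. Endocytosis was tracked as change in uptake of the styryl dye FM4-64, an endocytic marker.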

Ovis aries [3] = species on record: Ovis aries; assay: Competitive inhibition of dynamin 1 from sheep brain at 14 to 19 uM by Lineweaver-Burke plot
In short: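 Dynamin I GTPase purified from sheep brain, read by malachite green phosphate release. Michaelis-Menten kinetics with inhibitor at 14, 15, 16, 17, 18 and 19 μM and Mg2+·GTP substrate at 60-200 μM. Double-reciprocal (Lineweaver-Burke) plot of reaction velocity against substrate. Four independent experiments, each in triplicate; mean ± SEM.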

Ovis aries [4] = species on record: Ovis aries; assay: Inhibition of sheep brain dynamin 1 at 300 uM after 30 mins by malachite green method; in short: as §1
Dynamin-2 [5] = target: T2, Dynamin-2 (Homo sapiens, UniProt P50570); assay: Inhibition of dynamin 2-mediated receptor-induced endocytosis in human U2OS cells assessed as uptake of Tf-TxR dye after 30 mins by automated acquisition and analysis system; format: cell-based
T2 sequence (P50570 whole entry): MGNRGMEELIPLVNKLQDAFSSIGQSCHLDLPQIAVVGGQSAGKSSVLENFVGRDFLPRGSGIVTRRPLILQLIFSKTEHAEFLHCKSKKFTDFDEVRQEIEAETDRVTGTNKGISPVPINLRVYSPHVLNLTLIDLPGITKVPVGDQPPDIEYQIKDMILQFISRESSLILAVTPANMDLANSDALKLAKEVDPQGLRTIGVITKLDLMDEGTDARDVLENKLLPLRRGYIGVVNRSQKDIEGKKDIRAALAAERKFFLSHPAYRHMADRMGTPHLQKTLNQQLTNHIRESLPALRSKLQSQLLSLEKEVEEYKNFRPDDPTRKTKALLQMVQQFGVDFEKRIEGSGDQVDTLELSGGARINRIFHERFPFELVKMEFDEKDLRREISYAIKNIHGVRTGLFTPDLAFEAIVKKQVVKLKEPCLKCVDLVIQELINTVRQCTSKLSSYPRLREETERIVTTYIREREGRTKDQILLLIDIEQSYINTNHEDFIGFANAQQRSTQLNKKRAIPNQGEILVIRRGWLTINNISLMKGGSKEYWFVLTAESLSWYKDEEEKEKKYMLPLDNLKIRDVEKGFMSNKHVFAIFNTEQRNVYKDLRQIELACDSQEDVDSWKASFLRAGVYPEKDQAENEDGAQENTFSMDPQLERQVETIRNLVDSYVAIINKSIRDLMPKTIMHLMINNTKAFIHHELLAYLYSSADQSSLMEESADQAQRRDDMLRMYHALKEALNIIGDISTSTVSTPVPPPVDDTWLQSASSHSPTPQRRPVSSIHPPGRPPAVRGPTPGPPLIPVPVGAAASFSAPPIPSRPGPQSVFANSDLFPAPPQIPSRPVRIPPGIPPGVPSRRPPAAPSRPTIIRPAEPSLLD

Dynamin-2 [6] = target: T2, Dynamin-2; assay: Inhibition of recombinant dynamin 2 expressed in Sf9 cells after 30 mins by malachite green method

| IC50 [1] [µM] | inhibition (Ovis aries [2]) | SMILES | further results |
| --- | --- | --- | --- |
| 112 |  | CC(C)(C)c1ccc(N2C(=O)c3ccc(C(=O)Nc4cc(Cl)ccc4C(=O)O)cc3C2=O)cc1 |  |
| 95 |  | O=C(O)c1ccc(N2C(=O)c3ccc(C(=O)Nc4cc(Cl)ccc4C(=O)O)cc3C2=O)cc1 |  |
|  | inactive | O=C(Nc1cc(Cl)ccc1C(=O)O)c1ccc2c(c1)C(=O)N(C1CCCc3ccccc31)C2=O (centres undefined) |  |
|  | inactive | COc1cccc(N2C(=O)c3ccc(C(=O)Nc4cc(Cl)ccc4C(=O)O)cc3C2=O)c1 |  |
|  | inactive | COc1ccc(CN2C(=O)c3ccc(C(=O)Nc4cc(Cl)ccc4C(=O)O)cc3C2=O)cc1 |  |
| 84 |  | O=C(Nc1cc(Cl)ccc1C(=O)O)c1ccc2c(c1)C(=O)N(Cc1cccnc1)C2=O |  |
|  | inactive | O=C(Nc1cc(Cl)ccc1C(=O)O)c1ccc2c(c1)C(=O)N(c1ccccc1)C2=O |  |
| 104 |  | O=C(O)CCc1ccc(N2C(=O)c3ccc(C(=O)Nc4cc(Cl)ccc4C(=O)O)cc3C2=O)cc1 |  |
| 267 |  | O=C(Nc1cc(Cl)ccc1C(=O)O)c1ccc2c(c1)C(=O)N(c1ccc(C(=O)O)c(O)c1)C2=O |  |
| 17.4 |  | O=C(Nc1cc(Cl)ccc1C(=O)O)c1ccc2c(c1)C(=O)N(c1cccc([N+](=O)[O-])c1)C2=O | IC50 (Dynamin-1; read-out: IC50): 12.9 µM; Activity (Ovis aries [3]): Active |
| > 400 | 40% | O=C(Nc1cc(Cl)ccc1C(=O)O)c1ccc2c(c1)C(=O)N(c1ccccc1-c1ccccc1)C2=O |  |
| 78 |  | COc1ccc(N2C(=O)c3ccc(C(=O)Nc4cc(Cl)ccc4C(=O)O)cc3C2=O)cc1 |  |
|  | inactive | O=C(Nc1cc(Cl)ccc1C(=O)O)c1ccc2c(c1)C(=O)N(CCCCc1ccccc1)C2=O |  |
|  | inactive | O=C(Nc1cc(Cl)ccc1C(=O)O)c1ccc2c(c1)C(=O)N(Cc1ccccc1)C2=O |  |
| 16.6 |  | O=C(Nc1cc(Cl)ccc1C(=O)O)c1ccc2c(c1)C(=O)N(c1ccc([N+](=O)[O-])cc1)C2=O |  |
| 111 |  | O=C(Nc1cc(Cl)ccc1C(=O)O)c1ccc2c(c1)C(=O)N(c1cccc(CO)c1)C2=O |  |

| IC50 [1] [µM] | inhibition (Ovis aries [2]) | SMILES | further results |
| --- | --- | --- | --- |
| 95.5 |  | O=C(O)Cc1ccc(N2C(=O)c3ccc(C(=O)Nc4cc(Cl)ccc4C(=O)O)cc3C2=O)cc1 |  |
|  | inactive | O=C(Nc1cc(Cl)ccc1C(=O)O)c1ccc2c(c1)C(=O)N(CCc1ccccc1)C2=O |  |
| 61 |  | O=C(Nc1cc(Cl)ccc1C(=O)O)c1ccc2c(c1)C(=O)N(c1ccccc1O)C2=O | IC50 (Dynamin-1; read-out: IC50): 119 µM |
| 94 |  | Nc1cccc(N2C(=O)c3ccc(C(=O)Nc4cc(Cl)ccc4C(=O)O)cc3C2=O)c1 |  |
|  | inactive | CSc1ccc(N2C(=O)c3ccc(C(=O)Nc4cc(Cl)ccc4C(=O)O)cc3C2=O)cc1 |  |
| 311 |  | Nc1ccccc1N1C(=O)c2ccc(C(=O)Nc3cc(Cl)ccc3C(=O)O)cc2C1=O |  |
|  | inactive | O=C(Nc1cc(Cl)ccc1C(=O)O)c1ccc2c(c1)C(=O)N(c1cccc3ccccc13)C2=O |  |
|  | inactive | O=C(Nc1cc(Cl)ccc1C(=O)O)c1ccc2c(c1)C(=O)N(c1cccc(O)c1)C2=O |  |
| 4.58 |  | O=C(Nc1cc(Cl)ccc1C(=O)O)c1ccc2c(c1)C(=O)N(c1ccc(CO)cc1)C2=O | IC50 (Dynamin-1; read-out: IC50): 690 µM |
|  |  | CCOC(=O)c1ccc(N2C(=O)c3ccc(C(=O)Nc4cc(Cl)ccc4C(=O)O)cc3C2=O)cc1 | inhibition (Ovis aries [4]): 50% |
|  | inactive | O=C(Nc1cc(Cl)ccc1C(=O)O)c1ccc2c(c1)C(=O)N(c1ccccc1CO)C2=O |  |
| 39.8 |  | O=C(Nc1cc(Cl)ccc1C(=O)O)c1ccc2c(c1)C(=O)N(c1ccc(O)cc1)C2=O | IC50 (Dynamin-2 [5]): Not Active; IC50 (Dynamin-1): Not Active; IC50 (Dynamin-2 [6]): 114 µM |
|  | inactive | Cc1cccc(C)c1N1C(=O)c2ccc(C(=O)Nc3cc(Cl)ccc3C(=O)O)cc2C1=O |  |
|  | inactive | Nc1ccc(N2C(=O)c3ccc(C(=O)Nc4cc(Cl)ccc4C(=O)O)cc3C2=O)cc1 |  |
| 184 |  | O=C(Nc1cc(Cl)ccc1C(=O)O)c1ccc2c(c1)C(=O)N(c1ccccc1C(=O)O)C2=O |  |
